Bioassay records as filed in PubChem BioAssay.
A selection: hits, their analogues and other compounds. The true share with any hit is near 3.5%.
MrgX1 ag: human MrgX1 receptor agonism, primary screen. Q96LB2. MrgX1-HEK293 cells, Fluo-4 calcium fluorescence, agonist mode; active compounds read high. B-score at 10 µM. 310,000 tested, 0.44% active;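 active means calcium response B-score plate-corrected fluorescence ratio at least 3 library SD, with starting fluorescence B-score inside 5 SD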
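Test system: Stable human MrgX1 HEK293 cell line | Schedule: Overnight plating before 1 h dye loading | Read-out basis: Baseline-normalised fluorescence change ratio, B-scored | Detection: Kinetic calcium dye fluorescence, Fluo-4 NW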
RGS4 block: inhibitors of human RGS4; 310,000 tested, 0.45% active; HEK293 M3R/RGS4 inducible, Fluo-4 calcium flux; active compounds read high; triggered by carbachol at its EC20; P49798; B-score at 10 µM;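 active means B-score, a plate-corrected calcium signal, over three deviations above library mean, with baseline fluorescence within five deviations of library mean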;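 further: RGS4 expression induced by doxycycline in cells with stable M3 receptor; B-score is computed from the integrated fluorescence ratio over baseline after carbachol; higher B-score means a larger calcium signal and so more RGS4 inhibition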
Target sequence (P49798 whole entry, looked up): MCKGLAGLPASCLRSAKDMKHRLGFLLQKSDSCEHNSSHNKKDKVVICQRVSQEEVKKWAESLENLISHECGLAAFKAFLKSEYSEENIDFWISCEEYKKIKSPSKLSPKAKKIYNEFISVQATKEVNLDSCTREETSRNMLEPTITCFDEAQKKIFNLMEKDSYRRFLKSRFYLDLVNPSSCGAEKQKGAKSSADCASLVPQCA
RGS4 act: potentiators or activators of RGS4. AID 463111. HEK293 M3R/inducible RGS4, carbachol calcium flux Fluo4; active compounds read low. B-score at 10 µM. 310,000 tested, 0.92% active;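 active means B-score of the integrated calcium signal more than 4 SD below the library mean, with starting fluorescence not abnormally high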;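 further: negative B-score means reduced calcium response which marks RGS4 activation or potentiation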
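Assay system: Inducible-RGS4 HEK293 cells carrying M3 receptor | Schedule: Compound preincubation 20 min at room temperature before agonist | Signal: Kinetic calcium fluorescence imaging with Fluo4-AM dye, 2 µM | Read-out basis: B score from integrated fluorescence ratio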
MrgX1 antag: antagonists of human MrgX1 receptor | MRGX1-HEK293 calcium flux, Fluo-4, BAM8-22 antagonism; active compounds read low | Q96LB2 | B-score at 10 µM | 310,000 tested, 1.3% active;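 active means calcium-response B-score plate-corrected more than 3 library SD below zero, starting fluorescence within 5 deviations, no agonist response on first addition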;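 further: peak minus trough fluorescence over baseline after final BAM8-22 challenge near maximal dose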
MrgX1 allo act: human MrgX1 positive allosteric modulation, primary screen; Q96LB2; MrgX1-HEK293, Fluo-4 calcium flux, FDSS; active compounds read high; B-score at 10 µM; 310,000 tested, 0.63% active; AID 588675;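 active means plate-corrected calcium response at least 3 library SD above typical, normal starting fluorescence, not activating the receptor alone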;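 further: compound read alongside a low EC10 to EC30 dose of BAM8-22 agonist; peak minus trough fluorescence over baseline measured at the second addition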
* = called active by the depositor; i = inactive; nt = no result shown.

SMILES	MrgX1 ag	RGS4 block	RGS4 act	MrgX1 antag	MrgX1 allo act
CCCOc1ccc(C(=O)NNC(=S)NC(=O)c2cc(-c3ccccc3)nc3ccccc23)cc1	i	i	-9.3*	-4.7*	i
O=C(O)C1CCN(S(=O)(=O)c2ccc(N3CCC(O)CC3)c([N+](=O)[O-])c2)CC1	i	i	i	i	i
Clc1ccccc1CN(Cc1ccccc1)C(c1cccs1)c1nnnn1C1CCCC1 (centres undefined)	i	i	i	-5.7*	i
CN(C)CCC(Oc1ccccc1OCc1ccccc1)c1ccccc1 (centres undefined)	i	i	i	i	i
COC(=O)CN(c1ccc(C(C)C)cc1)S(=O)(=O)c1c(C)[nH]c(=O)[nH]c1=O	i	i	i	i	i
Cc1cc(CNC(=O)Cn2nc(C)c([N+](=O)[O-])c2C)c2ccccc2n1	i	i	i	i	9.4*
NC(=O)N/N=C/c1ccccc1OCC(=O)NCc1ccccc1	i	i	i	-4.8*	i
CC(C)=CCc1c(O)cc2oc3c(CC=C(C)C)c(O)c(O)c(CC=C(C)C)c3c(=O)c2c1O	i	i	i	-5.6*	i
CC(=O)c1c(O)c(C)c(-c2ccccc2)n(-c2ccccc2)c1=O	i	i	i	i	i
Cn1c(=O)c2[nH]c(SCC(=O)c3ccc(F)cc3)nc2n(C)c1=O	i	i	i	i	i
COc1ccc(-c2c[n+]3c(n2-c2ccccc2)CCCCC3)cc1	i	i	-8.3*	i	i
CCn1c(Cn2nnc(-c3ccccc3)n2)nnc1SCC(=O)Nc1cccc(C)c1C	i	i	i	i	i
CCCCc1ccc(N=N/C(C(=O)Nc2ccccc2OC)=C(/C)O)cc1	i	i	i	-9.1*	i
O=[N+]([O-])c1ccc(N/N=C2\CC3CC=CC23)cc1 (centres undefined)	i	i	i	i	8.1*
CN(Cc1cccc(F)c1)C(=O)C(c1ccccc1)c1ccccc1	i	i	i	i	i
Cc1ccccc1NC(=O)C1CCCN(c2nnc(N3CCCC3=O)s2)C1 (centres undefined)	i	i	i	i	i
CN1CCN(CCCC(=O)c2ccc(F)cc2)CC1	i	i	i	i	i
C=CCn1c(C)cc(C(=O)CN2NS(=O)(=O)c3ccccc3C2=O)c1C	i	i	i	i	7.1*
N#Cc1c(-c2ccccc2Cl)cc(-c2ccccc2)nc1Br	i	i	-7.3*	i	i
CCOc1ccc(C(C)=O)cc1Cc1c(O)nc(N)[nH]c1=O	i	i	i	-5.2*	i
CCN(CC)CCC(=O)N1c2ccccc2Sc2ccc(Cl)cc21	i	i	i	i	i
CCSc1nnc(NC(=O)C2C3C=CC(C3)C2C(=O)O)s1 (centres undefined)	i	i	i	i	i
CC(=O)OCC1=C(C(=O)O)N2C(=O)C(NC(=O)C(C)Cn3nc(C)c(Cl)c3C)C2SC1 (centres undefined)	i	i	-7.1*	i	i
C=CCn1c(C)cc(C(=O)Cn2ncc(Cl)c(Cl)c2=O)c1C	i	i	i	i	i
O=C(/C=C/c1cc(Br)ccc1O)c1ccco1	39*	i	i	i	i
SMILES	MrgX1 ag	RGS4 block	RGS4 act	MrgX1 antag	MrgX1 allo act
O=C(NNS(=O)(=O)c1cc(Cl)c(Cl)cc1Cl)c1cccnc1	i	i	i	-9.2*	i
CCOC(=O)c1nn(-c2ccccc2)c2nc(-c3ccc(OC)cc3)c(C#N)c(=O)n12	i	i	i	-4.9*	i
Cc1onc(-c2c(F)cccc2Cl)c1C(=O)N1CCc2ccccc2C1	i	i	i	i	i
Cn1c2ccc(F)cc2c2nnc(SCCN3CCCCC3)nc21	nt	i	i	nt	nt
CC(=N)c1c(O)c2ccccc2oc1=O	i	i	i	i	i
Cc1cc(O)c(C(C[N+](=O)[O-])c2ccc(Cl)cc2)c(=O)o1 (centres undefined)	i	i	i	i	i
Cc1cc(C)c(C(=O)COC(=O)C2CCN(c3ccc(C(F)(F)F)cn3)CC2)cc1C	i	i	i	i	i
COc1ccc2cc(/C=C3\SC(=S)NC3=O)c(N3CCOCC3)nc2c1	i	i	i	-6.9*	i
